84 variants from the RNAGym collection of RNA variant scans (doi:10.1038/s41586-018-0170-7) can be followed below.

B1: tRNA (parent)
chain: GUUCCGUUGGCGUAAUGGUAACGCGUCUCCCUCCUAAGGAGAAGACUGCGGGUUCGAGUCCCGUACGGAACG

The series covers variants of B1. As to the kind of experiment: yeast fitness, log relative to wild type (ln ratio); higher = fitter; tRNA-Arg(CCU), competitive growth, 37 C, 1 M NaCl. In outline:
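Genotype fitness is expressed as the natural log of its generations over those of the wild type. Each pool of the tRNA-Arg(CCU) variant library, carried on a HIS3 centromeric plasmid in BY4742 lacking the chromosomal gene, came from one of two independent transformations and grew 4 generations in SC-HIS at 30 °C before ~6.5 generations (~26.5 h) in SC-HIS 1M NaCl at 37 °C. Generation numbers used OD-scaled log2 output/input frequencies from 125 bp paired-end Illumina sequencing, combined across replicates by inverse-variance weighting.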
Take G1A C27U A43C C46U A69G C71U: the “yeast fitness (ln)” value is -0.109.

Consider G1A G6A A43C C66U A69G C71U, for which the “yeast fitness (ln)” value was -0.811.

In the case of G1A A43C A70G C71U, the “yeast fitness (ln)” value is -0.095.

Take G1A C27U C66U A70G: the “yeast fitness (ln)” value is -0.176.

As for G1A C27U C66U A70U, the “yeast fitness (ln)” value was -0.152.

In the case of G1A A43C C66U A69G A70G C71U, the “yeast fitness (ln)” value is -0.293.

As for G1A C27U C46U A69G A70G, the “yeast fitness (ln)” value is -0.166.

As to G1A C27U C46U A69G A70U, the “yeast fitness (ln)” value is -0.118.

For the variant G1A A43C C71U, the “yeast fitness (ln)” value was -0.0202.

For the variant G1A G6A A43C, the “yeast fitness (ln)” value was -0.204.

On to G1A C27U A43C C46U C66A A70G C71U, for which the “yeast fitness (ln)” value is -0.211.

As for G1A C27U A70U C71U, the “yeast fitness (ln)” value is -0.34.

As for G1A G6A C27U, the “yeast fitness (ln)” value is -0.134.

Turning to G1A A70U, the “yeast fitness (ln)” value was -0.044.

With G1A A70G, the “yeast fitness (ln)” value is -0.204.

With G1A A70G C71U, the “yeast fitness (ln)” value was -0.0244.

Regarding G1A C46U A69G C71U, the “yeast fitness (ln)” value was -0.00219.

Consider G1A C27U A43C C46U C66A A70U C71U, for which the “yeast fitness (ln)” value is -0.359.

G1A C27U A43C C66U: the “yeast fitness (ln)” value was -0.242.

G1A A43C C66U A70U C71U: the “yeast fitness (ln)” value was -0.25.

For the variant G1A C27U A43C C46U C66A, the “yeast fitness (ln)” value is -0.103.

As for G1A C27U A43C C46U C66U, the “yeast fitness (ln)” value was -0.199.

Regarding G1A C27U A43C A69G A70U, the “yeast fitness (ln)” value was -0.389.

As for G1A C27U A43C A69G A70G, the “yeast fitness (ln)” value is -0.303.

As to G1A C46U C66A A69G A70U C71U, the “yeast fitness (ln)” value was -0.331.

On to G1A C27U A43C C46U C66U A69G A70U C71U, for which the “yeast fitness (ln)” value was -0.448.

Turning to G1A A43C C66U A69G A70U, the “yeast fitness (ln)” value is -0.373.

As for G1A A43C C66U A69G A70G, the “yeast fitness (ln)” value is -0.243.

As for G1A A43C C66U A69G C71U, the “yeast fitness (ln)” value was -0.377.

Consider G1A A43C A69G A70U C71U, for which the “yeast fitness (ln)” value was -0.366.

Regarding G1A C27U C66A A69G A70U C71U, the “yeast fitness (ln)” value was -0.303.

Regarding G1A A43C A70G, the “yeast fitness (ln)” value is -0.159.

With G1A A43C A70U, the “yeast fitness (ln)” value was -0.13.

As to G1A A43C C66U C71U, the “yeast fitness (ln)” value is -0.289.

As to G1A C27U C46U C66A A69G A70G C71U, the “yeast fitness (ln)” value was -0.193.

Take G1A C46U C66A A69G A70G C71U: the “yeast fitness (ln)” value is -0.178.

Turning to G1A C27U C46U C66A A70G C71U, the “yeast fitness (ln)” value is -0.187.

On to G1A C27U C46U C66U A69G A70U, for which the “yeast fitness (ln)” value is -0.286.

For G1A C27U C46U C66U A69G A70G, the “yeast fitness (ln)” value is -0.251.

As to G1A C27U A43C C46U A69G, the “yeast fitness (ln)” value was -0.116.

Regarding G1A C66A C71U, the “yeast fitness (ln)” value was -0.113.

On to G1A G6A C27U A43C A70U C71U, for which the “yeast fitness (ln)” value is -0.314.

Regarding G1A G6A A43C C46U A69G A70U C71U, the “yeast fitness (ln)” value is -0.473.

As for G1A C46U C66A A70U, the “yeast fitness (ln)” value is -0.0792.

G1A C46U C66A A70G: the “yeast fitness (ln)” value is -0.0981.

For G1A C27U A43C C46U C66A A69G A70G C71U, the “yeast fitness (ln)” value is -0.305.

On to G1A G6A A43C C66A A70U, for which the “yeast fitness (ln)” value is -0.201.

Take G1A C27U C66U A70U C71U: the “yeast fitness (ln)” value is -0.342.

As for G1A C46U A70G, the “yeast fitness (ln)” value is -0.226.

For G1A C46U A70U, the “yeast fitness (ln)” value was -0.0349.

G1A G6A A43C C46U C66U C71U: the “yeast fitness (ln)” value was -0.0152.

With G1A G6A C27U A43C C46U A70G, the “yeast fitness (ln)” value is -0.285.

Consider G1A C27U A43C C66A C71U, for which the “yeast fitness (ln)” value is -0.277.

Turning to G1A C27U C66A A70G C71U, the “yeast fitness (ln)” value was -0.346.

Turning to G1A C27U C66A C71U, the “yeast fitness (ln)” value was -0.159.

Consider G1A A43C C46U, for which the “yeast fitness (ln)” value is -0.059.

As for G1A G6A A43C C66A A70G C71U, the “yeast fitness (ln)” value was -0.297.

Take G1A C27U C66A A70U C71U: the “yeast fitness (ln)” value was -0.243.

Take G1A C27U A43C C46U C66A C71U: the “yeast fitness (ln)” value was -0.231.

As for G1A C27U C66U, the “yeast fitness (ln)” value was -0.206.

Take G1A C27U C66A: the “yeast fitness (ln)” value was -0.123.

On to G1A G6A A43C C66U A69G A70G, for which the “yeast fitness (ln)” value is -0.253.

Take G1A C46U C66A A69G A70U: the “yeast fitness (ln)” value was -0.0801.

In the case of G1A C46U C66A A69G A70G, the “yeast fitness (ln)” value was -0.183.

In the case of G1A C27U C46U C66A A69G A70G, the “yeast fitness (ln)” value is -0.248.

Turning to G1A C27U C46U C66A A69G A70U, the “yeast fitness (ln)” value was -0.179.

Take G1A G6A A43C C66U A70G C71U: the “yeast fitness (ln)” value is -0.377.

For G1A C27U A43C C71U, the “yeast fitness (ln)” value was -0.0801.

Take G1A C27U A43C C66A A69G A70G: the “yeast fitness (ln)” value is -0.279.

Turning to G1A C27U A43C C66A A69G A70U, the “yeast fitness (ln)” value was -0.391.

On to G1A A43C A69G A70U, for which the “yeast fitness (ln)” value is -0.257.

For the variant G1A A43C A69G A70G, the “yeast fitness (ln)” value is -0.11.

In the case of G1A C27U A43C C46U A69G A70U, the “yeast fitness (ln)” value is -0.324.

Turning to G1A C27U A43C C46U A69G A70G, the “yeast fitness (ln)” value was -0.183.

Consider G1A G6A A43C C46U A69G A70G, for which the “yeast fitness (ln)” value is -0.251.

For G1A G6A A43C C46U A69G A70U, the “yeast fitness (ln)” value was -0.283.

As for G1A C66U A69G A70G C71U, the “yeast fitness (ln)” value was -0.217.

In the case of G1A C27U A43C C66A A70U C71U, the “yeast fitness (ln)” value is -0.423.

Turning to G1A A43C C46U C66U A69G A70U, the “yeast fitness (ln)” value was -0.259.

For the variant G1A A43C C46U C66U A69G A70G, the “yeast fitness (ln)” value is -0.222.

With G1A C27U C46U C66U A69G A70U C71U, the “yeast fitness (ln)” value is -0.504.

Regarding G1A G6A A43C C71U, the “yeast fitness (ln)” value is -0.257.

Regarding G1A C46U C66U A69G A70U C71U, the “yeast fitness (ln)” value is -0.353.

Turning to G1A C27U C66A A69G A70U, the “yeast fitness (ln)” value is -0.19.
